The EternaBench riboswitch data

Tested on: MS2 coat protein
Assay: apparent Kd, MS2 coat protein; higher = weaker binding; RNA-MaP array; FMN 200 µM where present
Summary of the method: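 The titrant was SNAP-549-labelled MS2 coat protein, run from 0.7 or 1.5 nM in doubling steps to 3 µM. It was applied to designs transcribed by stalled E. coli RNA polymerase on Illumina sequencing-chip clusters, without ligand first and then with constant ligand, in 100 mM Tris-HCl pH 7.5, 80 mM KCl, 4 mM MgCl2, BSA, DTT, yeast tRNA and Tween-20. The apparent Kd is the median of filtered per-cluster binding-curve fits, with green signal normalised to red-channel RNA signal and control-cluster median Fmax.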

[1] = designed as: OFF switch for flavin mononucleotide, no ligand
[2] = ligand present: flavin mononucleotide, designed as: OFF switch for flavin mononucleotide
[3] = designed as: ON switch for flavin mononucleotide, no ligand
[4] = ligand present: flavin mononucleotide, designed as: ON switch for flavin mononucleotide

| Sequence | apparent Kd [1] [nM] | apparent Kd [2] [nM] | apparent Kd [3] [nM] | apparent Kd [4] [nM] |
| --- | --- | --- | --- | --- |
| AACUCACAUGAGGAUCACCCAUGUGAGGAUAUGAUACUAUGUACUUCGGUACAUAGUAUCAGAAGGCAUGUGGG | 50.5 | 28.1 | – | – |
| AGUGCCAUGUAGAAGGCAGAUCUGAUUCAGAUCUGAGGAUAUACAUGAGGAUCACCCAUGUAAAUGCACUGCACGAGAGUGCAA | 12 | 43.9 | – | – |
| UUGGACGUCGUAGGAUAUGUUGGAUAUUCCUACAUGAGGAUCACCCAUGUUGACAUGGAAGAAGGACAGAAGGACGAUGUCCAU | – | – | 5.08 | 4.49 |
| AAGAAACAUGAGGAUCACCCAUGUAAUAAUAUGGGAGGAUAUACAAGGACAAUAGUCAAGGUAGAAGGCCUAAGAA | – | – | 175 | 27.5 |
| UUACAUACAAAGUUACAUGAGGAUCACCCAUGUUUAUUGGGAAGAAGGGUAACAGUAUUACAUAUAUAGGAUAUUUCACAAUUG | – | – | 333 | 181 |
| CACUGCAAUGUAGGAUAUCGACUGGAAUACAGUCGAGAAGGACAUGAGGAUCACCCAUGUACUAAUAGUGAUAAUAAAGCAGUG | 14.6 | 54.1 | – | – |
| UGUAAGAUGCAGAAGGUGUUAGCUAGAGCUACGACAUGAGGAUCACCCAUGUACUAGAAACAGUACAAGGAUAUGCAUCUUACU | – | – | 18 | 6.53 |
| AUAAAACAUGAGGAUCACCCAUGUCAACAAAGUCGAGGAUAUGGGCAAAUAAAAUAAGAACCAGAAGGCGAAUUAU | – | – | 210 | 38.6 |
| CCAUUUACUGAGGAUAUUGCAUCACCCGACUGAUAAGAAGGCAGAACAUGAGGAUCACCCAUGUGGGUACUCAC | 73.7 | 105 | – | – |
| GGUCCAUUAUGAGGAUAUGGCACCUUAUUGGUGCCAGAAGGCAUGUCUUCACAUGAGGAUCACCCAUGUUAAAUAAAUUGGACC | – | – | 16.3 | 17.7 |
| AAACACGGACAUGAGGAUCACCCAUGUAAUAAUAACAUUGGGAGAAGGCCGAUUGCAAAGCAAUCGGAGGAUAUUCAUACCGUG | – | – | 279 | 447 |
| AGUGUCAUCGAGAAGGCCUCAACAUGAGGAUCACCCAUGUUGCAAAAUGGGAGGAUAUCGCGAAAACAGCUACGUUUCGUAGCA | – | – | 40.8 | 8.79 |
| ACUUGUAAGCAGAAGGCAGUCAUUGUAUUCGUCAUGUAGACAUGAGGAUCACCCAUGUAUAGUACUGAGGAUAUGCAUCGAUAG | 7.88 | 17.2 | – | – |
| GGUUCCUUCACAGGAUAUGCUAUCCUUUGGGUAGCAGAAGGGUGAUACAUGAGGAUCACCCAUGUGGAGCCAGGGCGUGAGCCC | – | – | 1260 | 428 |
| CUCAUGUGAGGAUAUGCUGCUCGUCACGAAAGUGAUGAGUAGCAGAAGGUACAUGAGGAUCACCCAUGUAAAUA | 98.9 | 18.8 | – | – |
| UCCACUGCUGAGAAGGGAUACGUCUGGUUCGCAUCAGGAUAUCGAUACAGUGCAGCAUGAGGACAUGAGGAUCACCCAUGUGUG | – | – | 103 | 53.6 |
| GCGUAUUACGCAGGAUAUCCUUAUAUACAUGAGGAUCACCCAUGUUUUUUCGGAGAAGGGCGUAUGGGAUUUAAGAAUCAACAA | – | – | 11.2 | 4.31 |
| UCCUCACAUGAGGAUCACCCAUGUCAGGAUAUCUCACAGCUAAAGAAUAAAGGCUGCAAGAGAAGGGACACAAU | 21.6 | 48.1 | – | – |

| Sequence | apparent Kd [1] [nM] | apparent Kd [2] [nM] | apparent Kd [3] [nM] | apparent Kd [4] [nM] |
| --- | --- | --- | --- | --- |
| GUCAGCUCGUGAGGAUAUACAACACUGCUUCGGCAGUGUAUUAAGAUCACAUGAGGAUCACCCAUGUAGAAGGCACAAGCUGAU | 15.9 | 271 | – | – |
| AUAGGCCUAGGAUAUACAUGAGGAUCACCCAUGUUAAUACUUCAAUCAUGAUAAACGUGUAGAAGGAGGAAUAA | 25.8 | 26.1 | – | – |
| GGAAAACAUGAGGAUCACCCAUGUGAGGAUAUUGAAACAAACAAAACAAACAAACAAACAAGAAGGCACAGGAA | 26.1 | 25.5 | – | – |
| AAUUUACAGGGAGGAUAUACAUGAGGAUCACCCAUGUAAUCAUAUGAUAUUUUUUUUGUAUGAGUGUAGAAGGCCCAAAUAAAA | 9.32 | 11.1 | – | – |
| GUAAAGUGAGGAUAUGGUAAAGUAAGUAUUUAGUAAGUAAUCCAGAAGGCACAUGAGGAUCACCCAUGUAAAUG | 29.3 | 35.8 | – | – |
| AAGAGGUCAGGAUAUACGGAGAGAGGGAGUUGGUGAGGGUAACAUGAGGAUCACCCAUGUAGAAGGGACUAAGA | 22.4 | 24.7 | – | – |
| UUAUGUCGCGUAGGAUAUCACUAGUGUUGUAAUUUAAUUGUAAUUACGAUGUGAGAAGGACGUACACAUGAGGAUCACCCAUGU | 20.3 | 16.2 | – | – |
| CUUGGCUAGGAGAAGGGCUAGAGUGUGAUAUAUUUGCCCGCGAGCACAUGAGGAUCACCCAUGUAGCAGGAUAUCCAAGCCGGU | 7.4 | 17.4 | – | – |
| UGAUAGGACAGAGGAUAUACGGAUAGGAUCUACUAUCAAACAAGUCCUACAUGAGGAUCACCCAUGUAGAAGGCUGUCCUAUCU | 16.1 | 22.2 | – | – |
| AGAUGACAAAGUCAUCUCGCUUUGACAUGAGGAUCACCCAUGUAGGAUAUAUUAAUCAAAGAUUAAUAGAAGGACAUGUUUCUG | 87.1 | 172 | – | – |
| UGAAAGUGAGGAUAUGGUGAGUAGUGCCUGAGCGCUGCUCACCAGAAGGCACAUGAGGAUCACCCAUGUAAAUG | 53.4 | 170 | – | – |
| AGGAGGAAUGUAGGAUAUAUAUAUAUAUAUAGGCAAAGCGUAUAUAUAUAUAUAGAAGGACAUGAGGAUCACCCAUGUUUCCCU | 9.27 | 8.99 | – | – |
| AAUUGACACGUAGGAUAUCGAUCUAUAUUAACUCGAGAAGGACGUACAUGAGGAUCACCCAUGUUUAAUGGAGUAGAUAUGUUG | 82.8 | 308 | – | – |
| AGUCGGAGCAGAGGAUAUAUACAUGAGGAUCACCCAUGUGAAUGAAUAAGCUGGAAACAGCAUGUAUAGAAGGCUGCUCCGACA | 352 | 603 | – | – |
| CAAUGUCAAAAGGAUAUUGCCAGCAUAAAUGGUCGAGAAGGUUUGACAUGAGGAUCACCCAUGUAAUGAACCUG | 14.6 | 51.2 | – | – |
| GUAGAGUCAGGAUAUACGAGAUCGAAAGAUCGUCGAUCCUUACAUGAGGAUCACCCAUGUAGAAGGGACUCUAC | 22.7 | 238 | – | – |
| GUCCUACAUGAGGAUCACCCAUGUAAGGAUAUGCUAGCGGUCGGAUGACUGACUGCUAGCAGAAGGUACAUGAU | 15.2 | 24.9 | – | – |
| CUUAUGUGAGGAUAUGGUGUUGGUCACAGGAAAAAGAUUCUCCAGAAGGCACAUGAGGAUCACCCAUGUAGUGA | 89.4 | 71.2 | – | – |
